Experimental data as given in ChEMBL document CHEMBL3407374, “Synthesis of structural analogues of hexadecylphosphocholine and their antineoplastic, antimicrobial and amoebicidal activity” (Eur J Med Chem, 2015).
≈ marks a conversion by molar mass, not a printed value.

Test system: Acanthamoeba quina
Assay: Ratio of miltefosine MTC to compound MTC for Acanthamoeba quina trophozoites assessed as viability after 1 to 48 hrs by trypan blue exclusion assay
Type: functional
Conditions: not given

| SMILES | Ratio |
| --- | --- |
| CCCCCCCCCCCCCCC[N+](C)(C)CCOP(=O)([O-])OCC | 2 |

Test system: A2780
Assay: Cytotoxicity against human A2780 cells after 24 hrs by MTT method
Type: functional, cell-based
Conditions: A2780, 24 h
Outline: (§1)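 MCF-7 grown in MEM with NEA, FCS, glutamine; A2780 in RPMI-1640 with FCS, glutamine; 37 °C, 5% CO₂, trypsin-EDTA passaging. Seeded 20 000 cells/well, treated after about 20 h; 24-h exposure. MTT read-out, formazan dissolved in DMSO, read at 492/520 nm. IC50 from log inhibitor versus normalized response sigmoidal fit.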

| SMILES | IC50 |
| --- | --- |
| CCCCCCCCCCCCCCOP(=O)([O-])OCC[N+](C)(C)CCC | 28.6 µM |
| CCCCCCCCC[N+](C)(C)CCOP(=O)([O-])OCCCCCCCC | 4.32 µM |
| CCCCCCCCCCCCOP(=O)([O-])OCC[N+](C)(C)CCCCC | 24.8 µM |
| CCCCCCCCCCCCCCCOP(=O)([O-])OCC[N+](C)(C)CC | 10.1 µM |
| CCCCCCCCCCCCCCC[N+](C)(C)CCOP(=O)([O-])OCC | 7.44 µM |
| CCCCCCCCCC[N+](C)(C)CCOP(=O)([O-])OCCCCCCC | 4.7 µM |
| CCCCCCCCCCCCCCCCOP(=O)([O-])OCC[N+](C)(C)C [MILTEFOSINE] | 8.87 µM |

Test system: Escherichia coli
Assay: Antimicrobial activity against Escherichia coli ATCC 377/79 assessed as prevention of colony formation after 24 hrs by spectrophotometry
Type: functional
Conditions: ATCC 377/79, 24 h
Outline: (§2)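 Bacteria grown 24 h on blood agar, Candida on Sabouraud agar; suspensions in physiological solution (pH 7.2), 5 × 10⁷ CFU/ml bacteria, 5 × 10⁵ CFU/ml Candida. […] suspension added to aqueous compound solution plus double-strength peptone broth (bacteria) or Sabouraud medium (Candida). Incubated 24 h at 37 °C in 96-well plates, then subcultured on agar 24 h at 37 °C.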

| SMILES | MIC |
| --- | --- |
| CCCCCCCCCCCCCCOP(=O)([O-])OCC[N+](C)(C)CCC | > 1000 µM |
| CCCCCCCCC[N+](C)(C)CCOP(=O)([O-])OCCCCCCCC | > 1000 µM |
| CCCCCCCCCCCCOP(=O)([O-])OCC[N+](C)(C)CCCCC | > 1000 µM |
| CCCCCCCCCCCCCCCOP(=O)([O-])OCC[N+](C)(C)CC | > 1000 µM |
| CCCCCCCCCCCCCCC[N+](C)(C)CCOP(=O)([O-])OCC | > 1000 µM |
| CCCCCCCCCC[N+](C)(C)CCOP(=O)([O-])OCCCCCCC | > 1000 µM |
| CCCCCCCCCCCCCCCCOP(=O)([O-])OCC[N+](C)(C)C [MILTEFOSINE] | > 1000 µM |

Test system: Staphylococcus aureus
Assay: Antimicrobial activity against Staphylococcus aureus ATCC 29/58 assessed as prevention of colony formation after 24 hrs by spectrophotometry
Type: functional
Conditions: ATCC 29/58, 24 h
Outline: as §2

| SMILES | MIC |
| --- | --- |
| CCCCCCCCCCCCCCOP(=O)([O-])OCC[N+](C)(C)CCC | > 1000 µM |
| CCCCCCCCC[N+](C)(C)CCOP(=O)([O-])OCCCCCCCC | > 1000 µM |
| CCCCCCCCCCCCOP(=O)([O-])OCC[N+](C)(C)CCCCC | > 1000 µM |
| CCCCCCCCCCCCCCCOP(=O)([O-])OCC[N+](C)(C)CC | > 1000 µM |
| CCCCCCCCCCCCCCC[N+](C)(C)CCOP(=O)([O-])OCC | > 1000 µM |
| CCCCCCCCCC[N+](C)(C)CCOP(=O)([O-])OCCCCCCC | > 1000 µM |
| CCCCCCCCCCCCCCCCOP(=O)([O-])OCC[N+](C)(C)C [MILTEFOSINE] | 11.5 µM (≈ 4.69 µg/mL) |

Test system: MCF7
Assay: Cytotoxicity against human MCF7 cells after 24 hrs by MTT method
Type: functional, cell-based
Conditions: MCF7, 24 h
Outline: as §1

| SMILES | IC50 |
| --- | --- |
| CCCCCCCCCCCCCCOP(=O)([O-])OCC[N+](C)(C)CCC | 50.6 µM |
| CCCCCCCCC[N+](C)(C)CCOP(=O)([O-])OCCCCCCCC | 19.2 µM |
| CCCCCCCCCCCCOP(=O)([O-])OCC[N+](C)(C)CCCCC | 66.1 µM |
| CCCCCCCCCCCCCCCOP(=O)([O-])OCC[N+](C)(C)CC | 43.3 µM |
| CCCCCCCCCCCCCCC[N+](C)(C)CCOP(=O)([O-])OCC | 14.4 µM |
| CCCCCCCCCC[N+](C)(C)CCOP(=O)([O-])OCCCCCCC | 26.2 µM |
| CCCCCCCCCCCCCCCCOP(=O)([O-])OCC[N+](C)(C)C [MILTEFOSINE] | 35.7 µM |

Test system: Candida albicans
Assay: Antimicrobial activity against Candida albicans ATCC 8186 assessed as prevention of colony formation after 24 hrs by spectrophotometry
Type: functional
Conditions: ATCC 8186, 24 h
Outline: as §2

| SMILES | MIC |
| --- | --- |
| CCCCCCCCCCCCCCOP(=O)([O-])OCC[N+](C)(C)CCC | 11.7 µM (≈ 4.77 µg/mL) |
| CCCCCCCCC[N+](C)(C)CCOP(=O)([O-])OCCCCCCCC | 367 µM (≈ 150 µg/mL) |
| CCCCCCCCCCCCOP(=O)([O-])OCC[N+](C)(C)CCCCC | 184 µM (≈ 74.8 µg/mL) |
| CCCCCCCCCCCCCCCOP(=O)([O-])OCC[N+](C)(C)CC | 2.93 µM (≈ 1.19 µg/mL) |
| CCCCCCCCCCCCCCC[N+](C)(C)CCOP(=O)([O-])OCC | 21.1 µM (≈ 8.62 µg/mL) |
| CCCCCCCCCC[N+](C)(C)CCOP(=O)([O-])OCCCCCCC | 352 µM (≈ 144 µg/mL) |
| CCCCCCCCCCCCCCCCOP(=O)([O-])OCC[N+](C)(C)C [MILTEFOSINE] | 2.87 µM (≈ 1.17 µg/mL) |

Test system: Acanthamoeba quina
Assay: Antiprotozoal activity against Acanthamoeba quina trophozoites assessed as viability after 1 to 48 hrs by trypan blue exclusion assay
Type: functional
Conditions: not given
Outline: (§3)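 Trophozoites axenized from 2-day monoxenic agar cultures via BCS then PYG media with antibiotics, then cultured antibiotic-free in PYG. 2 × 10⁵ cells/ml suspension mixed 1:1 with medium holding compound; final […]. Survivors counted by haemocytometer with trypan blue at 1, 24, 48 h; eradication confirmed by 14-day PYG regrowth; MTC = lowest concentration giving 100% eradication.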

| SMILES | MTC |
| --- | --- |
| CCCCCCCCCCCCCCOP(=O)([O-])OCC[N+](C)(C)CCC | 125 µM |
| CCCCCCCCC[N+](C)(C)CCOP(=O)([O-])OCCCCCCCC | 125 µM |
| CCCCCCCCCCCCOP(=O)([O-])OCC[N+](C)(C)CCCCC | 125 µM |
| CCCCCCCCCCCCCCCOP(=O)([O-])OCC[N+](C)(C)CC | 125 µM |
| CCCCCCCCCCCCCCC[N+](C)(C)CCOP(=O)([O-])OCC | 62.5 µM |
| CCCCCCCCCC[N+](C)(C)CCOP(=O)([O-])OCCCCCCC | 125 µM |
| CCCCCCCCCCCCCCCCOP(=O)([O-])OCC[N+](C)(C)C [MILTEFOSINE] | 125 µM |

Test system: Acanthamoeba lugdunensis
Assay: Antiprotozoal activity against Acanthamoeba lugdunensis trophozoites assessed as viability after 1 to 48 hrs by trypan blue exclusion assay
Type: functional
Conditions: not given
Outline: as §3

| SMILES | MTC |
| --- | --- |
| CCCCCCCCCCCCCCOP(=O)([O-])OCC[N+](C)(C)CCC | 125 µM |
| CCCCCCCCC[N+](C)(C)CCOP(=O)([O-])OCCCCCCCC | 125 µM |
| CCCCCCCCCCCCOP(=O)([O-])OCC[N+](C)(C)CCCCC | 125 µM |
| CCCCCCCCCCCCCCCOP(=O)([O-])OCC[N+](C)(C)CC | 125 µM |
| CCCCCCCCCCCCCCC[N+](C)(C)CCOP(=O)([O-])OCC | 62.5 µM |
| CCCCCCCCCC[N+](C)(C)CCOP(=O)([O-])OCCCCCCC | 125 µM |
| CCCCCCCCCCCCCCCCOP(=O)([O-])OCC[N+](C)(C)C [MILTEFOSINE] | 250 µM |

Test system: HuT78
Assay: Cytotoxicity against human HUT78 cells after 24 hrs by MTS method
Type: functional, cell-based
Conditions: HuT78, 24 h
Outline: (§4)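 THP-1 and HUT-78 grown in suspension in RPMI-1640 with FCS, glutamine, penicillin-streptomycin, NEA, 2-sulfanylethanol, sodium pyruvate; 37 °C, 5% CO₂; passaged by centrifugation. 24-h exposure; MTS read-out (water-soluble formazan) at 492/520 nm. IC50 from log inhibitor versus normalized response sigmoidal fit.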

| SMILES | IC50 |
| --- | --- |
| CCCCCCCCCCCCCCOP(=O)([O-])OCC[N+](C)(C)CCC | 51.4 µM |
| CCCCCCCCC[N+](C)(C)CCOP(=O)([O-])OCCCCCCCC | 280 µM |
| CCCCCCCCCCCCOP(=O)([O-])OCC[N+](C)(C)CCCCC | 55.2 µM |
| CCCCCCCCCCCCCCCOP(=O)([O-])OCC[N+](C)(C)CC | 62.7 µM |
| CCCCCCCCCCCCCCC[N+](C)(C)CCOP(=O)([O-])OCC | 35.2 µM |
| CCCCCCCCCC[N+](C)(C)CCOP(=O)([O-])OCCCCCCC | 437 µM |
| CCCCCCCCCCCCCCCCOP(=O)([O-])OCC[N+](C)(C)C [MILTEFOSINE] | 67.2 µM |

Test system: not listed separately
Assay: Cytotoxicity against human lymphocytes assessed as growth inhibition at 500 uM after 24 hrs by MTS method
Type: cell-based, Lymphocyte
Conditions: human lymphocytes, read-out: GI

| SMILES | inhibition at 24 h, 500 µM |
| --- | --- |
| CCCCCCCCCCCCCCC[N+](C)(C)CCOP(=O)([O-])OCC | 10% |

Same assay, conditions: lymphocyte, 24 h, 500 µM

| SMILES | growth inhibition (GI) |
| --- | --- |
| CCCCCCCCC[N+](C)(C)CCOP(=O)([O-])OCCCCCCCC | Non-toxic |
| CCCCCCCCCC[N+](C)(C)CCOP(=O)([O-])OCCCCCCC | Non-toxic |

Test system: not listed separately
Assay: Solubility of the compound in water
Type: physicochemical
Conditions: buffer

| SMILES | solubility |
| --- | --- |
| CCCCCCCCCCCCCCOP(=O)([O-])OCC[N+](C)(C)CCC | soluble |
| CCCCCCCCC[N+](C)(C)CCOP(=O)([O-])OCCCCCCCC | soluble |
| CCCCCCCCCCCCOP(=O)([O-])OCC[N+](C)(C)CCCCC | soluble |
| CCCCCCCCCCCCCCCOP(=O)([O-])OCC[N+](C)(C)CC | soluble |
| CCCCCCCCCCCCCCC[N+](C)(C)CCOP(=O)([O-])OCC | soluble |
| CCCCCCCCCC[N+](C)(C)CCOP(=O)([O-])OCCCCCCC | soluble |

Test system: THP-1
Assay: Cytotoxicity against human THP1 cells after 24 hrs by MTS method
Type: functional, cell-based
Conditions: THP-1, 24 h
Outline: as §4

| SMILES | IC50 |
| --- | --- |
| CCCCCCCCCCCCCCOP(=O)([O-])OCC[N+](C)(C)CCC | 127 µM |
| CCCCCCCCC[N+](C)(C)CCOP(=O)([O-])OCCCCCCCC | 544 µM |
| CCCCCCCCCCCCOP(=O)([O-])OCC[N+](C)(C)CCCCC | 93.2 µM |
| CCCCCCCCCCCCCCCOP(=O)([O-])OCC[N+](C)(C)CC | 96.8 µM |
| CCCCCCCCCCCCCCC[N+](C)(C)CCOP(=O)([O-])OCC | 30.5 µM |
| CCCCCCCCCC[N+](C)(C)CCOP(=O)([O-])OCCCCCCC | 647 µM |
| CCCCCCCCCCCCCCCCOP(=O)([O-])OCC[N+](C)(C)C [MILTEFOSINE] | 81.3 µM |

Test system: not listed separately
Assay: Critical micelle concentration of the compound
Type: ADME
Conditions: not given

| SMILES | CMC |
| --- | --- |
| CCCCCCCCCCCCCCCCOP(=O)([O-])OCC[N+](C)(C)C [MILTEFOSINE] | 1.25 umol/dm3 |
